From PubChem BioAssay AID1453 (NMMLSC, 2008) come the findings set out here.

Each structure is given as a SMILES string. The list shows a part of the results. Values without a mark were called inactive.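 How the source made its calls: active means inhibition above 50%; inactive means the rest.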

One may read the inhibition as the percentage by which the read-out fell short of the control.

The test concerns the target Broad substrate specificity ATP-binding cassette transporter ABCG2 (Homo sapiens) (UniProt Q9UNQ0). In words: ABCG2 efflux pump inhibitors, confirmation, single point, IgMXP3 cells, ABCB1 counter-screen paired (AID 1453).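 Further: 0% = DMSO wells and 100% = nicardipine pump inhibitor wells.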 The note with it: JC-1 efflux, flow cytometry, at 6.6 µM, active compounds read high. In a few lines:
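Assay system: Drug-resistant IgMXP3 cells expressing human ABCG2 | Quantity: 3 million cells/mL final | Technique: Flow cytometry, median fluorescence at 530 nm | Compound dosing: Single test compound dose, 6.6 µM final | Times: 10 min end-over-end mixing at 25 °C before reading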
In general terms: A counterscreen serves to expose hits that act by an unwanted route or on another target.

Broad substrate specificity ATP-binding cassette transporter ABCG2 (Homo sapiens), sequence (Q9UNQ0 whole entry, looked up): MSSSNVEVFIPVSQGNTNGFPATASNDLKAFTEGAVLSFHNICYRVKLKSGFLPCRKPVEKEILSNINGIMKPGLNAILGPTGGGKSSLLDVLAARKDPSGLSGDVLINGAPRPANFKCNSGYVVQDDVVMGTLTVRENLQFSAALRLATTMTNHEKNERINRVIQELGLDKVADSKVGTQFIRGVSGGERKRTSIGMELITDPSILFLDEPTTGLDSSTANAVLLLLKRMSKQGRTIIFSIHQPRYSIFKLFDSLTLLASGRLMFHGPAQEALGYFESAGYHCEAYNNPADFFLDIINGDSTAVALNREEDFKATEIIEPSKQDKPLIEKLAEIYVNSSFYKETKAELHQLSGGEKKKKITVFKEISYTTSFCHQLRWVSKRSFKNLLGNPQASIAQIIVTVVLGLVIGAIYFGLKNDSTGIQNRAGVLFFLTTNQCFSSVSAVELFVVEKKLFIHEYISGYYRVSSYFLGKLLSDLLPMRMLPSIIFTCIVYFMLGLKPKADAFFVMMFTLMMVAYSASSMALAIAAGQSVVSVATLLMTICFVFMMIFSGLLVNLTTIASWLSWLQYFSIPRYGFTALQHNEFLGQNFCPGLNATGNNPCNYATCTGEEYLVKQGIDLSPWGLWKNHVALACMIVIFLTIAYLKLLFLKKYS

As for `COC(=O)COc1cc(C)cc2oc(=O)c3c(c12)CCCC3`, the inhibition is 22.6%.
